Experimental data from paper PMC4090943 (Bioorganic & medicinal chemistry letters, 2014).

Assays:
rat mGlu5 = rat mGlu5 (Rattus norvegicus, UniProt P31424); test: Calcium mobilization mGlu5 assay; format: cell-based; settings: HEK293A cells expressing rat mGlu5; EC80 glutamate; average of n ≥ 3
the other seven mGlus = test: Cell based functional mGlu selectivity assays; settings: 10μM
[1] = system: 68 clinically relevant GPCRs, ion channels, kinases, and transporters; test: LeadProfilingScreen radioligand binding assay panel; settings: 10 μM compound; 68 targets
[2] = Rat PO tissue distribution study; format: in vivo, male Sprague-Dawley rats; settings: rat PO 10 mg/kg, 60 min
Method in brief: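 Male Sprague-Dawley rats (n=2 per time point) received a single 10 mg/kg oral dose in 10% Tween 80 in 0.5% MC. At 60 min they were euthanized and decapitated, and blood, hepatic portal vein and brain were collected. After protein precipitation, plasma and brain homogenate supernatants were analysed by LC-MS/MS.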

marble burying [3] = test: Mouse marble burying model of anxiety; format: in vivo; settings: mice, IP, 15 minute pretreatment; P < 0.05 vs. vehicle, Dunnett's test
Method in brief: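 Naïve mice given the test compound IP, with a vehicle control group, and then placed with glass marbles in deep bedding. The read-out was the number of marbles buried. n = 7-8 per dose. Each dose group was compared with the vehicle group by Dunnett's test (P < 0.05).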

[4] = non-human primate regulatory toxicology studies; cited from earlier work
marble burying [5] = settings: mice; ref 7a,d; cited from earlier work

Sequence of rat mGlu5 (P31424 21-1203): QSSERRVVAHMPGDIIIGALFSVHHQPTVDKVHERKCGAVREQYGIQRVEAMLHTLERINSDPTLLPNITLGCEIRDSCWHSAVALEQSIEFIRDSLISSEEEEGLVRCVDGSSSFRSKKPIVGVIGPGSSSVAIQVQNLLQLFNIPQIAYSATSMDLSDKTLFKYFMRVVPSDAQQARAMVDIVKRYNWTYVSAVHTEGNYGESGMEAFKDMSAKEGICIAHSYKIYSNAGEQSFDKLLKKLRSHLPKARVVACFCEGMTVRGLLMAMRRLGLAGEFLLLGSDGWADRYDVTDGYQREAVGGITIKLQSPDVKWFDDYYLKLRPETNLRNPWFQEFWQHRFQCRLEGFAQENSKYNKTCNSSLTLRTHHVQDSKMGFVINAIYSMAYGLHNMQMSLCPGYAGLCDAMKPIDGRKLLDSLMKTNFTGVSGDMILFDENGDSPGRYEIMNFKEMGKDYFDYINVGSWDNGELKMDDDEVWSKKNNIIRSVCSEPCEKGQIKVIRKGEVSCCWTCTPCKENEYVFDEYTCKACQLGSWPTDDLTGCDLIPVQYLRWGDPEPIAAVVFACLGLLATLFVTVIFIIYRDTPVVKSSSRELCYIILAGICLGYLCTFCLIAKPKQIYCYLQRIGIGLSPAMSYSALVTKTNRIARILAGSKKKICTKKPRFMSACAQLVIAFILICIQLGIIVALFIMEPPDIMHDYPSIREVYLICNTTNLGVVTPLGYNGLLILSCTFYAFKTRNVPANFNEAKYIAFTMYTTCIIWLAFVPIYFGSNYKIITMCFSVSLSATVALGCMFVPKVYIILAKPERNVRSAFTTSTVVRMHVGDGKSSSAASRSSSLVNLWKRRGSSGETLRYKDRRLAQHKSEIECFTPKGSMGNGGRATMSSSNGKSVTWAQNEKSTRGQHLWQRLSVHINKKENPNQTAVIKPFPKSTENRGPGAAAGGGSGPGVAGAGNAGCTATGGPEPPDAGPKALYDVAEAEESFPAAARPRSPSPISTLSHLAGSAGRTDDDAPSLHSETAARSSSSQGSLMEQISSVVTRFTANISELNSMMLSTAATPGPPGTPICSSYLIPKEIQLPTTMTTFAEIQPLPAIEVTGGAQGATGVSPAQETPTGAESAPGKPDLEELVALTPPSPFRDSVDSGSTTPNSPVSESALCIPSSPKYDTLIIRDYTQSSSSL

Row | mGlu5 pIC50 (± SEM) (rat mGlu5) | SMILES | further results
1 | <4.5 | O=C(Nc1cncc(Oc2cncc(F)c2)n1)c1cccc(Cl)c1F [Compound 42] | 
2 | <4.5 | O=C(Nc1cncc(Oc2cncc(F)c2)n1)c1cc(F)cc(F)c1 [Compound 46] | 
3 | <4.5 | O=C(Nc1cncc(Oc2cncc(F)c2)n1)c1cc(Cl)cc(Cl)c1 [Compound 47] | 
4 | <4.5 | COc1cc(OC)cc(C(=O)Nc2cncc(Oc3cncc(F)c3)n2)c1 [Compound 49] | 
5 | <4.5 | N#Cc1cc(F)cc(C(=O)Nc2cncc(Oc3cncc(F)c3)n2)c1 [Compound 50] | 
6 | <4.5 | O=C(Nc1cncc(Oc2cncc(F)c2)n1)c1cccnc1 [Compound 60] | 

Further lines, the compound ahead of its results:

Row | SMILES | mGlu5 pIC50 (± SEM) (rat mGlu5) | further results
7 | O=C(Nc1cncc(Oc2cncc(F)c2)n1)c1cccnn1 [Compound 61] | <4.5 | 
8 | O=C(Nc1cncc(Oc2cncc(F)c2)n1)c1ccncn1 [Compound 63] | <4.5 | 
9 | Cc1ccc(C(=O)Nc2cncc(Oc3cncnc3)n2)s1 [Compound 65] | <4.5 | 
10 | O=C(Nc1cncc(Oc2cncnc2)n1)c1cc(Cl)ccn1 [Compound 68, 4-chloro-N-(6-(pyrimidin-5-yloxy)pyrazin-2-yl)picolinamide] |  | activity against the other seven mGlus (the other seven mGlus): no detectable activity; significant responses (>50% inhibition of radioligand binding) in panel [1]: no significant responses were found; HPV (hepatic portal vein) concentration [2]: 1.31 µM; brain concentration [2]: 1.45 µM; plasma concentration [2]: 0.92 µM; doses giving statistically significant inhibition of marble burying (marble burying [3]): greater than or equal to 10 mg/kg
11 | O=C(c1ccc(OC(F)F)c(C#Cc2ccccn2)c1)N1Cc2cccnc2C1 [GRN-529] |  | toxicology finding [4]: biliary epithelial hyperplasia
12 | Cc1cccc(C#Cc2ccccc2)n1 [MPEP] |  | effect on marble burying (marble burying [5]): inhibit marble burying
13 | CN1CC(=O)NC1=NC(=O)Nc1cccc(Cl)c1 [fenobam] |  | effect on marble burying (marble burying [5]): inhibit marble burying
